Measurements: ChEMBL document CHEMBL3352714, “Synthesis, in Vitro Covalent Binding Evaluation, and Metabolism of (14)C-Labeled Inhibitors of 11β-HSD1” (ACS Med Chem Lett, 2014)

Legend:
Liver microsome [1] = test: Oxidative metabolism in human liver microsomes assessed as protein covalent binding measured per mg protein at 10 uM after 1 hr in presence of NADPH
Liver microsome [2] = test: Oxidative metabolism in human liver microsomes assessed as protein covalent binding measured per mg protein at 10 uM after 1 hr in presence of NADPH
[3] = Drug metabolism in human hepatocytes assessed as total turnover after 2 hrs by LC-MS/MS-radiometric analysis; type: ADME, cell-based, Hepatocyte; settings: read-out: Drug metabolism
Method in brief: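 14C-labeled compound incubated with human hepatocytes. Parent and radiolabeled metabolites were analyzed by tandem LC–MS/MS with radiometric detection and expressed as % of administered dose.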

[4] = Clearance in rat at 0.5 mg/kg, iv; type: ADME, organism-based; parameters: dose 0.5 mg/kg, route intravenous; settings: in vivo
Method in brief: (§1)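 Intravenous dose 0.5 mg/kg, formulated in 10% N,N-dimethylacetamide, 10% ethanol, 40% propylene glycol and 40% water. Values are averages of three animals per species.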

[5] = Clearance in cynomolgus monkey at 0.5 mg/kg, iv; type: ADME, organism-based, Macaca fascicularis; parameters: dose 0.5 mg/kg, route intravenous; settings: in vivo; method in brief: as §1
[6] = Clearance in dog at 0.5 mg/kg, iv; type: ADME, organism-based, Canis lupus familiaris; parameters: dose 0.5 mg/kg, route intravenous; settings: in vivo; method in brief: as §1
[7] = Volume of distribution at steady state in rat at 0.5 mg/kg, iv; type: ADME, organism-based; parameters: dose 0.5 mg/kg, route intravenous; settings: in vivo, read-out: Vdss; method in brief: as §1
[8] = Volume of distribution at steady state in cynomolgus monkey at 0.5 mg/kg, iv; type: ADME, organism-based, Macaca fascicularis; parameters: dose 0.5 mg/kg, route intravenous; settings: in vivo, read-out: Vdss; method in brief: as §1
[9] = Volume of distribution at steady state in dog at 0.5 mg/kg, iv; type: ADME, organism-based, Canis lupus familiaris; parameters: dose 0.5 mg/kg, route intravenous; settings: in vivo, read-out: Vdss; method in brief: as §1
[10] = Half life in rat at 0.5 mg/kg, iv; type: ADME, organism-based; parameters: dose 0.5 mg/kg, route intravenous; settings: in vivo; method in brief: as §1
[11] = Half life in cynomolgus monkey at 0.5 mg/kg, iv; type: ADME, organism-based, Macaca fascicularis; parameters: dose 0.5 mg/kg, route intravenous; settings: in vivo; method in brief: as §1
[12] = Half life in dog at 0.5 mg/kg, iv; type: ADME, organism-based, Canis lupus familiaris; parameters: dose 0.5 mg/kg, route intravenous; settings: in vivo; method in brief: as §1
[13] = Oral bioavailability in rat at 2 mg/kg; type: ADME, organism-based; settings: in vivo
Method in brief: (§2)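 Oral dose 2.0 mg/kg. Rat and dog received a solution in 15% HPβCD in Ora-Plus. Cynomolgus monkey received a suspension in 1% Tween 80 and 1% methylcellulose (4000 cps) in deionized water. Values are averages of three animals; iv reference dose was 0.5 mg/kg.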

[14] = Oral bioavailability in cynomolgus monkey at 2 mg/kg; type: ADME, organism-based, Macaca fascicularis; settings: in vivo; method in brief: as §2
[15] = Oral bioavailability in dog at 2 mg/kg; type: ADME, organism-based, Canis lupus familiaris; settings: in vivo; method in brief: as §2
[16] = Cmax in rat at 2 mg/kg, po; type: ADME, organism-based; parameters: dose 2 mg/kg, route oral; settings: in vivo; method in brief: as §2
[17] = Cmax in cynomolgus monkey at 2 mg/kg, po; type: ADME, organism-based, Macaca fascicularis; parameters: dose 2 mg/kg, route oral; settings: in vivo; method in brief: as §2
[18] = Cmax in dog at 2 mg/kg, po; type: ADME, organism-based, Canis lupus familiaris; parameters: dose 2 mg/kg, route oral; settings: in vivo; method in brief: as §2
Cynomolgus monkey = settings: Macaca fascicularis; at 10 mg/kg

For c1ccc2ccccc2c1, the PB (Liver microsome [1]) was 420 pmol.
Compound C[C@@H]1CN(CC2(C(N)=O)CC2)[14CH2][14CH2]N1S(=O)(=O)c1ccc([C@](C)(O)C(F)(F)F)cc1 has a PB (Liver microsome [1]) of 70 pmol and a PB (Liver microsome [2]) of 70 pmol.
With C[C@](O)(c1ccc(S(=O)(=O)c2ccc([14C]#N)cc2Cl)cc1)C(F)(F)F the PB (Liver microsome [1]) was 370 pmol, the metabolised at 2 h [3] was 9.8% and the PB (Liver microsome [2]) was 370 pmol.
Compound C[C@](O)(c1ccc(C(=O)N(C2CC2)[C@H]2CC[C@](CO[14C](N)=O)(c3ccc(F)cc3)CC2)cc1)C(F)(F)F has a PB (Liver microsome [1]) of 15 pmol and a PB (Liver microsome [2]) of 15 pmol.
For C[C@](O)(c1ccc(C(=O)N(C2CC2)[C@H]2CC[C@](COC(N)=O)(c3ccc(F)cc3)CC2)cc1)C(F)(F)F (mixture of isomers), the clearance [4] was 0.683 mL/min/kg, the clearance [5] was 0.483 mL/min/kg and the clearance [6] was 0.2 mL/min/kg. For the same compound, the Vd [7] was 2.3 L/kg, the Vd [8] was 1 L/kg and the Vd [9] was 1.2 L/kg. The half-life [10] was 43 h, the half-life [11] was 27 h and the half-life [12] was 78 h. It also gave a bioavailability [13] of 72%, a bioavailability [14] of 38% and a bioavailability [15] of 88%. For the same compound, the Cmax [16] was 1130 ng/mL, the Cmax [17] was 211 ng/mL and the Cmax [18] was 1840 ng/mL. For the same compound, the inhibition (Cynomolgus monkey) was “Dose-dependent effect”.
